The source made the active and inactive calls. No cut-off for these calls is given here.
Assays:
Mus musculus [1] = test: Anticonvulsant activity in mouse assessed as inhibition of pentylenetetrazole-induced seizure at 300 mg/kg, ip after 0.5 hrs; format: functional, organism-based; parameters: dose 300 mg/kg
Summary of the method: (§1)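 Male albino mice (CF-1 or Swiss, 18–25 g) received compound suspended in polyethylene glycol 400, i.p., 0.01 ml/g, at 30, 100 and 300 mg/kg. Maximal electroshock and subcutaneous pentylenetetrazole seizure tests were run at 0.5 and 4 h by a previously reported procedure.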

Mus musculus [2] = test: Sedative-hypnotic effect in mouse assessed as inhibition of locomotor activity at 100 mg/kg, ip by actophotometer; format: functional; conditions: route intraperitoneal
Summary of the method: (§2)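 Locomotor activity in mice was read as a digital photocell score on an actophotometer. Baseline was taken 24 h before treatment, then at 30 min and 1 h after 100 mg/kg i.p. Controls received PEG 400. Percent decrease was calculated from the 1 h values. Results are mean ± SEM of six mice, compared with Student's t test.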

Mus musculus [3] = test: Sedative-hypnotic effect in mouse assessed as decrease locomotor activity score at 100 mg/kg, ip after 0.5 hrs by actophotometer; format: functional; conditions: route intraperitoneal; summary of the method: as §2
Mus musculus [4] = test: Neurotoxicity in ip dosed mouse after 0.5 hrs by rotarod test; format: toxicity, organism-based; conditions: in vivo
Summary of the method: (§3)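 Mice dosed i.p. at 30, 100 and 300 mg/kg in PEG 400 were examined 0.5 and 4 h later on a rotorod. Animals were pre-trained on a 3.2 cm rod turning at 6 rpm. Neurotoxicity meant failing to keep equilibrium for at least 1 min in each of three trials. The value is the minimum dose affecting half or more of the animals.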

Mus musculus [5] = test: Anticonvulsant activity in mouse assessed as inhibition of maximal electroshock-induced seizures at 300 mg/kg, ip after 0.5 hrs; format: functional, organism-based; parameters: dose 300 mg/kg; summary of the method: as §1
Mus musculus [6] = test: Sedative-hypnotic effect in mouse assessed as decrease locomotor activity score at 100 mg/kg, ip after 1 hr by actophotometer; format: functional; conditions: route intraperitoneal; summary of the method: as §2
Mus musculus [7] = test: Anticonvulsant activity in mouse assessed as inhibition of pentylenetetrazole-induced seizure at 300 mg/kg, ip after 4 hrs; format: functional, organism-based; parameters: dose 300 mg/kg; summary of the method: as §1
Mus musculus [8] = test: Neurotoxicity in mouse at 300 mg/kg, ip after 4 hrs by rotarod test; format: toxicity, organism-based; parameters: dose 300 mg/kg, route intraperitoneal; conditions: in vivo; summary of the method: as §3
Mus musculus [9] = test: Anticonvulsant activity in mouse assessed as inhibition of maximal electroshock-induced seizures at 300 mg/kg, ip after 4 hrs; format: functional, organism-based; parameters: dose 300 mg/kg; summary of the method: as §1
Mus musculus [10] = test: Neurotoxicity in mouse at 100 mg/kg, ip after 0.25 hrs by rotarod test; format: toxicity, organism-based; parameters: dose 100 mg/kg, route intraperitoneal; conditions: in vivo
Mus musculus [11] = test: Anticonvulsant activity in ip dosed mouse assessed as inhibition of maximal electroshock-induced seizures after 4 hrs; format: functional; summary of the method: as §1
Mus musculus [12] = test: Neurotoxicity in mouse at 100 mg/kg, ip after 1 hr by rotarod test; format: toxicity, organism-based; parameters: dose 100 mg/kg, route intraperitoneal; conditions: in vivo
Mus musculus [13] = test: Neurotoxicity in mouse at 300 mg/kg, ip after 0.5 hrs by rotarod test; format: toxicity, organism-based; parameters: dose 300 mg/kg, route intraperitoneal; conditions: in vivo; summary of the method: as §3
Mus musculus [14] = test: Anticonvulsant activity in ip dosed mouse assessed as inhibition of pentylenetetrazole-induced seizure after 4 hrs; format: functional; summary of the method: as §1
Mus musculus [15] = test: Anticonvulsant activity in ip dosed mouse assessed as inhibition of maximal electroshock-induced seizures after 0.5 hrs; format: functional; summary of the method: as §1
Mus musculus [16] = test: Anticonvulsant activity in ip dosed mouse assessed as inhibition of pentylenetetrazole-induced seizure after 0.5 hrs; format: functional; summary of the method: as §1
Mus musculus [17] = test: Neurotoxicity in ip dosed mouse after 4 hrs by rotarod test; format: toxicity, organism-based; conditions: in vivo; summary of the method: as §3
Rattus norvegicus = test: Antidepressant activity in Wistar rat assessed as increase in immobility time at 30 mg/kg, ip after 30 mins by forced-swimming test; format: functional; conditions: route intraperitoneal
Mus musculus [18] = test: Neurotoxicity in mouse assessed as loss of righting reflux at 100 mg/kg, ip after 0.5 hrs; format: toxicity, organism-based; parameters: dose 100 mg/kg, route intraperitoneal; conditions: in vivo

SMILES	Activity (Mus musculus [1])	inhibition in vivo at 100 mg/kg (Mus musculus [2])	Activity (Mus musculus [3])	Activity (Mus musculus [4])	Activity (Mus musculus [5])	Activity (Mus musculus [6])	Activity (Mus musculus [7])	Activity (Mus musculus [8])	Activity (Mus musculus [9])	Activity (Mus musculus [10])	Activity (Mus musculus [11])	Activity (Mus musculus [12])	Activity (Mus musculus [13])	Activity (Mus musculus [14])	Activity (Mus musculus [15])	Activity (Mus musculus [16])	Activity (Mus musculus [17])	Activity (Rattus norvegicus)	Activity (Mus musculus [18])
COc1ccc(/C=C/c2nc3ccccc3c(=O)n2-c2nnc(-c3ccc(OC)cc3)s2)cc1	inactive	59%	308.13	300 mg/kg	inactive	180.3	inactive	Not Active	inactive										
O=c1c2ccccc2nc(/C=C/c2ccccc2)n1-c1nnc(-c2cccc(Cl)c2)s1	inactive	63%	319.57	300 mg/kg	inactive	165.52	inactive	Not Active		Toxic	100 mg/kg	Toxic							
COc1ccc(/C=C/c2nc3ccccc3c(=O)n2-c2nnc(-c3ccc(Cl)cc3)s2)cc1		62%	306.98		inactive	155.31		Not Active			300 mg/kg		Not Active	300 mg/kg					
COc1ccc(-c2nnc(-n3c(/C=C/c4ccc(C)cc4)nc4ccccc4c3=O)s2)cc1	inactive	65%	272.19		inactive	137.19	inactive	Not Active	inactive				Not Active						
O=c1c2ccccc2nc(/C=C/c2ccccc2)n1-c1nnc(-c2ccc(Cl)cc2)s1		68%	250.62			132.04		Not Active			100 mg/kg		Not Active	300 mg/kg	100 mg/kg	300 mg/kg			
O=c1c2ccccc2nc(/C=C/c2ccccc2)n1-c1nnc(/C=C/c2ccccc2)s1	inactive		372.87	300 mg/kg	inactive	489.92	inactive	Not Active	inactive										
NC(=O)N1c2ccccc2C=Cc2ccccc21 [CARBAMAZEPINE]				100 mg/kg							100 mg/kg			300 mg/kg	30 mg/kg	100 mg/kg	300 mg/kg	240.3 s	
COc1ccc(/C=C/c2nc3ccccc3c(=O)n2-c2nnc(-c3ccccc3)s2)cc1	inactive	55%	419.24		inactive	210.24	inactive	Not Active	inactive										Toxic
Cc1ccc(/C=C/c2nc3ccccc3c(=O)n2-c2nnc(-c3ccc(Cl)cc3)s2)cc1	inactive	64%	373.56		inactive	153.08	inactive	Not Active			300 mg/kg		Not Active						
COc1ccc(/C=C/c2nc3ccccc3c(=O)n2-c2nnc(-c3cccc(Cl)c3)s2)cc1	inactive	66%	292.39		inactive	110.45	inactive	Not Active			300 mg/kg		Not Active						
COc1ccc(/C=C/c2nc3ccccc3c(=O)n2-c2nnc(-c3ccc(C)cc3)s2)cc1		64%	315.46		inactive	142.19	inactive	Not Active	inactive				Not Active			300 mg/kg			

Source: ChEMBL document CHEMBL1157208, “Synthesis and CNS depressant activity of some novel 3-[5-substituted 1,3,4-thiadiazole-2-yl]-2-styryl quinazoline-4(3H)-ones” (Eur J Med Chem, 2008)
